Values after ≈ are worked out from the molar mass of the structure shown.
Tests used:
[1] = tested on: Aeromonas allosaccharophila; assay: Antimicrobial activity against Aeromonas allosaccharophila AL-1 expressing beta-lactamase PER6 by agar dilution method; assay type: functional
Outline: (§1)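 The test organism was environmental isolate AL-1, recovered from Seine River water on MacConkey agar containing ceftazidime (2 μg/ml). It was identified by API 32GN and 16S rRNA gene sequencing. MICs were determined by agar dilution on Mueller-Hinton agar and interpreted by CLSI guidelines.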

Escherichia coli [2] = assay: Antimicrobial activity against Escherichia coli DH10B harboring recombinant Aeromonas allosaccharophila AL-1 beta-lactamase PER1 by agar dilution method; assay type: functional; settings: K-12 DH10B
Escherichia coli [3] = assay: Antimicrobial activity against Escherichia coli DH10B by agar dilution method; assay type: functional; settings: K-12 DH10B
Outline: (§2)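 MICs measured by agar dilution on Mueller-Hinton agar plates, the method used for imipenem and imipenem combined with clavulanate; other MICs were obtained by Etest. Results were interpreted according to CLSI guidelines. Test strains were E. coli DH10B recombinants carrying cloned PER-1, PER-2 or PER-6 β-lactamase genes.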

Escherichia coli [4] = assay: Antimicrobial activity against Escherichia coli DH10B harboring recombinant Aeromonas allosaccharophila AL-1 beta-lactamase PER2 by agar dilution method; assay type: functional; settings: K-12 DH10B
Escherichia coli [5] = assay: Antimicrobial activity against Escherichia coli DH10B harboring recombinant Aeromonas allosaccharophila AL-1 beta-lactamase PER6 by agar dilution method; assay type: functional; settings: K-12 DH10B
[6] = tested on: Aeromonas allosaccharophila; assay: Ratio of Kcat to Km for Aeromonas allosaccharophila AL-1 beta-lactamase PER2
Escherichia coli [7] = assay: Antimicrobial activity against Escherichia coli DH10B by agar dilution method in presence of 4 ug/ml of clavulanic acid; assay type: functional; settings: K-12 DH10B; outline: as §2
[8] = tested on: Aeromonas allosaccharophila; assay: Antimicrobial activity against Aeromonas allosaccharophila AL-1 expressing beta-lactamase PER6 by agar dilution method in presence of 4 ug/ml of clavulanic acid; assay type: functional; outline: as §1
Escherichia coli [9] = assay: Antimicrobial activity against Escherichia coli DH10B harboring recombinant Aeromonas allosaccharophila AL-1 beta-lactamase PER2 by agar dilution method in presence of 4 ug/ml of clavulanic acid; assay type: functional; settings: K-12 DH10B
Escherichia coli [10] = assay: Antimicrobial activity against Escherichia coli DH10B harboring recombinant Aeromonas allosaccharophila AL-1 beta-lactamase PER6 by agar dilution method in presence of 4 ug/ml of clavulanic acid; assay type: functional; settings: K-12 DH10B
Escherichia coli [11] = assay: Antimicrobial activity against Escherichia coli DH10B harboring recombinant Aeromonas allosaccharophila AL-1 beta-lactamase PER1 by agar dilution method in presence of 4 ug/ml of clavulanic acid; assay type: functional; settings: K-12 DH10B
[12] = substrate: CO/N=C(\C(=O)N[C@@H]1C(=O)N2C(C(=O)[O-])=C(C[N+]3(C)CCCC3)CS[C@H]12)c1csc(N)n1; assay: (§3) Activity at Aeromonas allosaccharophila AL-1 beta-lactamase PER6
Outline: (§4)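 PER-6 enzyme was purified from a crude extract of E. coli DH10B(pPER-6). Purification used cation exchange on S-Sepharose at pH 6.8, then anion exchange on Q-Sepharose at pH 8. Purity was >90% by SDS-PAGE. The purified enzyme was used for hydrolysis and inhibition measurements.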

[13] = substrate: CC1(C)S[C@@H]2[C@H](NC(=O)[C@H](N)c3ccccc3)C(=O)N2[C@H]1C(=O)O; assay: as §3; outline: as §4
[14] = substrate: CC1(C)S[C@@H]2[C@H](NC(=O)Cc3ccccc3)C(=O)N2[C@H]1C(=O)O; assay: as §3; outline: as §4
[15] = substrate: CCN1CCN(C(=O)N[C@@H](C(=O)N[C@@H]2C(=O)N3[C@@H]2SC(C)(C)[C@@H]3C(=O)O)c2ccccc2)C(=O)C1=O; assay: as §3; outline: as §4
[16] = substrate: CO/N=C(\C(=O)N[C@@H]1C(=O)N2C(C(=O)O)=C(COC(C)=O)CS[C@H]12)c1csc(N)n1; assay: as §3; outline: as §4
[17] = substrate: C[C@@H](O)[C@H]1C(=O)N2C(C(=O)O)=C(SCCNC=N)C[C@H]12; assay: as §3; outline: as §4
[18] = substrate: CC(C)(O/N=C(\C(=O)N[C@@H]1C(=O)N2C(C(=O)[O-])=C(C[n+]3ccccc3)CS[C@H]12)c1csc(N)n1)C(=O)O; assay: as §3; outline: as §4
[19] = substrate: CC(=O)OCC1=C(C(=O)O)N2C(=O)[C@@H](NC(=O)Cc3cccs3)[C@H]2SC1; assay: as §3; outline: as §4
[20] = substrate: C[C@@H](O)[C@H]1C(=O)N2C(C(=O)O)=C(S[C@@H]3CN[C@H](C(=O)Nc4cccc(C(=O)O)c4)C3)[C@H](C)[C@H]12; assay: as §3; outline: as §4
[21] = substrate: C[C@H]1[C@H](NC(=O)/C(=N\OC(C)(C)C(=O)O)c2csc(N)n2)C(=O)N1S(=O)(=O)O; assay: as §3; outline: as §4
[22] = substrate: CO/N=C(\C(=O)N[C@@H]1C(=O)N2C(C(=O)[O-])=C(C[n+]3cccc4c3CCC4)CS[C@H]12)c1csc(N)n1; assay: as §3; outline: as §4
[23] = substrate: C[C@@H](O)[C@H]1C(=O)N2C(C(=O)O)=C(S[C@@H]3CN[C@H](C(=O)N(C)C)C3)[C@H](C)[C@H]12; assay: as §3; outline: as §4
[24] = substrate: CC1(C)S[C@@H]2[C@H](NC(=O)[C@H](C(=O)O)c3ccsc3)C(=O)N2[C@H]1C(=O)O; assay: as §3; outline: as §4
[25] = substrate: CO/N=C(\C(=O)N[C@@H]1C(=O)N2C(C(=O)[O-])=C(C[N+]3(C)CCCC3)CS[C@H]12)c1csc(N)n1; assay: (§5) Ratio of Kcat to Km for Aeromonas allosaccharophila AL-1 beta-lactamase PER6; outline: as §4
[26] = substrate: CC1(C)S[C@@H]2[C@H](NC(=O)[C@H](N)c3ccccc3)C(=O)N2[C@H]1C(=O)O; assay: as §5; outline: as §4
[27] = substrate: CC1(C)S[C@@H]2[C@H](NC(=O)Cc3ccccc3)C(=O)N2[C@H]1C(=O)O; assay: as §5; outline: as §4
[28] = substrate: CCN1CCN(C(=O)N[C@@H](C(=O)N[C@@H]2C(=O)N3[C@@H]2SC(C)(C)[C@@H]3C(=O)O)c2ccccc2)C(=O)C1=O; assay: as §5; outline: as §4
[29] = substrate: CO/N=C(\C(=O)N[C@@H]1C(=O)N2C(C(=O)O)=C(COC(C)=O)CS[C@H]12)c1csc(N)n1; assay: as §5; outline: as §4
[30] = substrate: C[C@@H](O)[C@H]1C(=O)N2C(C(=O)O)=C(SCCNC=N)C[C@H]12; assay: as §5; outline: as §4
[31] = substrate: CC(C)(O/N=C(\C(=O)N[C@@H]1C(=O)N2C(C(=O)[O-])=C(C[n+]3ccccc3)CS[C@H]12)c1csc(N)n1)C(=O)O; assay: as §5; outline: as §4
[32] = substrate: CC(=O)OCC1=C(C(=O)O)N2C(=O)[C@@H](NC(=O)Cc3cccs3)[C@H]2SC1; assay: as §5; outline: as §4
[33] = substrate: C[C@@H](O)[C@H]1C(=O)N2C(C(=O)O)=C(S[C@@H]3CN[C@H](C(=O)Nc4cccc(C(=O)O)c4)C3)[C@H](C)[C@H]12; assay: as §5; outline: as §4
[34] = substrate: C[C@H]1[C@H](NC(=O)/C(=N\OC(C)(C)C(=O)O)c2csc(N)n2)C(=O)N1S(=O)(=O)O; assay: as §5; outline: as §4
[35] = substrate: CO/N=C(\C(=O)N[C@@H]1C(=O)N2C(C(=O)[O-])=C(C[n+]3cccc4c3CCC4)CS[C@H]12)c1csc(N)n1; assay: as §5; outline: as §4
[36] = substrate: C[C@@H](O)[C@H]1C(=O)N2C(C(=O)O)=C(S[C@@H]3CN[C@H](C(=O)N(C)C)C3)[C@H](C)[C@H]12; assay: as §5; outline: as §4
[37] = substrate: CC1(C)S[C@@H]2[C@H](NC(=O)[C@H](C(=O)O)c3ccsc3)C(=O)N2[C@H]1C(=O)O; assay: as §5; outline: as §4

Molecule: C[C@@H](O)[C@H]1C(=O)N2C(C(=O)O)=C(S[C@@H]3CN[C@H](C(=O)N(C)C)C3)[C@H](C)[C@H]12 [MEROPENEM]
- MIC [1]: 0.06 µg/mL (≈ 0.156 µM)
- MIC (Escherichia coli [2]): 0.03 µg/mL
- MIC (Escherichia coli [3]): 0.06 µg/mL (≈ 0.156 µM)
- MIC (Escherichia coli [4]): 0.03 µg/mL

Molecule: CO[C@@]1(NC(=O)C(C(=O)O)c2ccc(O)cc2)C(=O)N2C(C(=O)O)=C(CSc3nnnn3C)CO[C@@H]21 (some centres undefined) [MOXALACTAM]
- MIC [1]: < 0.06 µg/mL
- MIC (Escherichia coli [2]): 1 µg/mL
- MIC (Escherichia coli [3]): 0.12 µg/mL (≈ 0.231 µM)
- MIC (Escherichia coli [5]): 2 µg/mL
- MIC (Escherichia coli [4]): 0.5 µg/mL

Molecule: CCN1CCN(C(=O)N[C@@H](C(=O)N[C@@H]2C(=O)N3[C@@H]2SC(C)(C)[C@@H]3C(=O)O)c2ccccc2)C(=O)C1=O [PIPERACILLIN]
- MIC [1]: 4 µg/mL (≈ 7.73 µM)
- MIC (Escherichia coli [2]): 32 µg/mL
- kcat/Km [6]: 200000 M⁻¹ s⁻¹
- MIC (Escherichia coli [3]): 1 µg/mL (≈ 1.93 µM)
- MIC (Escherichia coli [5]): 256 µg/mL
- MIC (Escherichia coli [4]): 256 µg/mL

Molecule: CC1(C)S[C@@H]2[C@H](NC(=O)[C@H](C(=O)O)c3ccsc3)C(=O)N2[C@H]1C(=O)O [TICARCILLIN]
- MIC [1]: > 256 µg/mL
- MIC (Escherichia coli [2]): > 256 µg/mL
- MIC (Escherichia coli [7]): 4 µg/mL
- MIC [8]: 256 µg/mL
- MIC (Escherichia coli [9]): 16 µg/mL
- MIC (Escherichia coli [3]): 4 µg/mL (≈ 10.4 µM)
- MIC (Escherichia coli [10]): 12 µg/mL
- MIC (Escherichia coli [5]): > 256 µg/mL
- MIC (Escherichia coli [11]): 16 µg/mL
- MIC (Escherichia coli [4]): > 256 µg/mL

B1: Extended-spectrum beta-lactamase PER-6 (Aeromonas allosaccharophila), D5HSX5 (protein)
chain: MNVIAKGVFTTTALLMLSLSSWVVSAQSPLLKEQIETIVTGKKATVGVAVWGPDDLEPLLVNPFEKFPMQSVFKMHLAMLVLHQVDQGKLDLNKTVAVNRAAVLQNTWSPMMKDHQGDEFTVTVQQLLQYSVSHSDNVACDLLFELVGGPAALHAYIQSLGIKETEVVANEAQMHADDQVQYKNWTSMKAAAQLLRKFEQKKQLSETSQALLWKWMVETTTGPQRLKGLLPAGTVVAHKTGTSGVRAGKTAATNDIGVIMLPDGRPLLVAVFVKDSAESARTNEAIIAQVAQAAYQFELKKLSAVSPD
- Km [12]: 2000 µM
- kcat [12]: 10 s⁻¹
- Km [13]: 20 µM
- kcat [13]: 1 s⁻¹
- Km [14]: 200 µM
- kcat [14]: 5 s⁻¹
- Km [15]: 4 µM
- kcat [15]: 0.1 s⁻¹
- Km [16]: 900 µM
- kcat [16]: 40 s⁻¹
- Km [17]: 1.5 µM
- kcat [17]: 0.006 s⁻¹
- Km [18]: 1000 µM
- kcat [18]: 12 s⁻¹
- Km [19]: 55 µM
- kcat [19]: 8 s⁻¹
- Km [20]: 7 µM
- kcat [20]: 0.002 s⁻¹
- Km [21]: 40 µM
- kcat [21]: 3 s⁻¹
- Km [22]: 1500 µM
- kcat [22]: 12 s⁻¹
- Km [23]: 10 µM
- kcat [23]: 0.004 s⁻¹
- Km [24]: 9 µM
- kcat [24]: 0.4 s⁻¹
- kcat/Km [25]: 5000 M⁻¹ s⁻¹
- kcat/Km [26]: 50000 M⁻¹ s⁻¹
- kcat/Km [27]: 25000 M⁻¹ s⁻¹
- kcat/Km [28]: 25000 M⁻¹ s⁻¹
- kcat/Km [29]: 45000 M⁻¹ s⁻¹
- kcat/Km [30]: 4000 M⁻¹ s⁻¹
- kcat/Km [31]: 1e+07 M⁻¹ s⁻¹
- kcat/Km [32]: 145000 M⁻¹ s⁻¹
- kcat/Km [33]: 300 M⁻¹ s⁻¹
- kcat/Km [34]: 7.5e+07 M⁻¹ s⁻¹
- kcat/Km [35]: 8000 M⁻¹ s⁻¹
- kcat/Km [36]: 400 M⁻¹ s⁻¹
- kcat/Km [37]: 50000 M⁻¹ s⁻¹
